Inhibition in vivo data for one molecule are collected here from ChEMBL document CHEMBL2384906, “Biological activity, design, synthesis and structure activity relationship of some novel derivatives of curcumin containing sulfonamides” (Eur J Med Chem, 2013).

The subject of the assay is Mus musculus. Briefly: Antiinflammatory activity in mouse assessed as inhibition of carrageenan-induced increase in paw volume at 100 mg/kg, ip administered 1 hr prior to carrageenan challenge measured after 3 hrs relative to control. The assay is classed as functional. To be noted: route intraperitoneal. Put shortly:
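Mice were fasted 2 h and placed in groups of five. Controls received saline i.p. Phenylbutazone was given at 100 mg/kg i.p., curcumin at 200 mg/kg i.p., and derivatives at 200 mg/kg. After 1 h, 0.1 mL of 1% carrageenan in saline was injected subplantar into the right hind paw. Paw volume was followed by plethysmometer for 3 h, and % inhibition was calculated as (Vc − Vt)/Vc × 100.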

Turning to `CCCCC1C(=O)N(c2ccccc2)N(c2ccccc2)C1=O` [PHENYLBUTAZONE], the inhibition in vivo at 100 mg/kg worked out at 70.9%.

What is called inhibition in vivo is the percentage by which the read-out fell short of the control.
